Activity and EC50 data for ten compounds are collected here from ChEMBL document CHEMBL3745614, “Potent and selective N-(4-sulfamoylphenyl)thiourea-based GPR55 agonists” (Eur J Med Chem, 2016).

The structures appear in SMILES notation. pEC50: −log10 of the molar value.

In general, pEC50 refers to the EC50 on a negative log10 scale, so that one unit is a factor of ten.

Test [1] concerns the target T1, G-protein coupled receptor 55 (Homo sapiens, UniProt Q9Y2T6). The test can be described thus: Agonist activity at human GPR55 expressed in CHOK1 cells at 10 uM by pathHunter beta-arrestin assay relative to LPI. As to conditions: CHO-K1. The class given is cell-based. An outline of the steps:
(§1)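 PathHunter eXpress GPR55 CHO-K1 β-arrestin kit run per the kit protocol, compounds screened at 10 μM. Luminescence read and expressed as percentage of the signal from bovine liver LPI at 1 μM. Mean with range of two experiments, each done in duplicate.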

Test [2] addresses Cannabinoid receptor 1 (Homo sapiens) (UniProt P21554). The experiment in a line: Agonist activity at CBR1 (unknown origin) assessed as [35S]GTPgammaS binding at 10 uM by […] assay relative to control. The class given is functional.
The target of test [3] is Cannabinoid receptor 2 (Homo sapiens) (UniProt P34972). The test can be described thus: Antagonist activity at human CBR2 assessed as [35S]GTPgammaS binding at 10 uM by […] assay relative to control. Format: functional. More on the design: scale not given: the % may be the effect or the level left. (GTPγS is a poorly hydrolysed GTP analogue; its binding reports G protein activation.)
Sequence of Cannabinoid receptor 2 (Homo sapiens) (P34972 whole entry): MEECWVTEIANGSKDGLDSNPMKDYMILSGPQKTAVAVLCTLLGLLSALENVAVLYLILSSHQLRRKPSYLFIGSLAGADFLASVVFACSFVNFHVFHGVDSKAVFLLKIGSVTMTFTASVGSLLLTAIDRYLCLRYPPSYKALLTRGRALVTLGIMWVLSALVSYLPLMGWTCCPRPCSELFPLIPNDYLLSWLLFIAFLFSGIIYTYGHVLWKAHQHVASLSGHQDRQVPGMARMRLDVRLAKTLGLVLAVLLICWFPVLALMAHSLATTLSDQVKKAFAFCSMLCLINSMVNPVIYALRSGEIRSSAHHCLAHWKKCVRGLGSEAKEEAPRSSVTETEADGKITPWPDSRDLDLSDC

Test [4] shares this target. The experiment in a line: Agonist activity at CBR2 (unknown origin) assessed as [35S]GTPgammaS binding at 10 uM by […] assay relative to control. The class given is functional.
Test [5] deals with T2, Fatty-acid amide hydrolase 1 (Homo sapiens) (UniProt O00519).
T2 sequence (whole entry): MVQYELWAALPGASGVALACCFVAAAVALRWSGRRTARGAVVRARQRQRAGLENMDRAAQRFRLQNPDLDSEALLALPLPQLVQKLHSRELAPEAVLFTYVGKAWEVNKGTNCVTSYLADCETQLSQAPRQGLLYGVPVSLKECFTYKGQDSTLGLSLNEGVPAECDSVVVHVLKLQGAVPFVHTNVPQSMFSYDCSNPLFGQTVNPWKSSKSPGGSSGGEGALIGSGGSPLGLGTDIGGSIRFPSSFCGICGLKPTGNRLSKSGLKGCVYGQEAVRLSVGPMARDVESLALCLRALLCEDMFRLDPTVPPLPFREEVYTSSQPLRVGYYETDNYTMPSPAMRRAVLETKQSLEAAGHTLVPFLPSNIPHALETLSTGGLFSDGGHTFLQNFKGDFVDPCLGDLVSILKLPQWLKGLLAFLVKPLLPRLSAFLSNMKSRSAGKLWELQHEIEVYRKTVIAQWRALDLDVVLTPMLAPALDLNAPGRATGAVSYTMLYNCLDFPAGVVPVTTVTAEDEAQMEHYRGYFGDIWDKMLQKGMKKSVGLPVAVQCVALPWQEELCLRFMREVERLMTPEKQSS
The experiment in a line: Inhibition of human FAAH expressed in African green monkey COS-7 cell membranes using [3H]-AEA as substrate assessed as residual activity at 10 uM preincubated for 10 mins followed by substrate addition measured after 10 mins by liquid scintillation counting analysis relative to control. The method in brief: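 Membranes of COS-7 cells overexpressing hFAAH, 1 μg protein per incubation. Substrate 20 μM AEA including 10 nM [3H]AEA (60 Ci/mmol). Compounds tested at 10 μM.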

Test [6] has as its target T3, Monoglyceride lipase (Homo sapiens) (UniProt Q99685).
T3 sequence (whole entry): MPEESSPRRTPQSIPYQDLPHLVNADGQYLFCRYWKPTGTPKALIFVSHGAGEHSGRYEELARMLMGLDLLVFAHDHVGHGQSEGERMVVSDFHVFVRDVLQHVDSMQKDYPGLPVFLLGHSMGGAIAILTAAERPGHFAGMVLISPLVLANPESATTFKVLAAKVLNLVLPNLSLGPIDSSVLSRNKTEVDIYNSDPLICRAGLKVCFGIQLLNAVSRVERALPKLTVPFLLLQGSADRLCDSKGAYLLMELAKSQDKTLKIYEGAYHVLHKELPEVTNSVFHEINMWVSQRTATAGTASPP
The test can be described thus: Inhibition of human MGL expressed in […] cells using 2AG as substrate assessed as residual activity at 10 uM preincubated for 10 mins followed by substrate addition measured after 10 mins by HPLC analysis. The class given is cell-based. The method in brief:
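Lysates of HEK cells overexpressing hMGL, 2.5 μg protein per incubation, substrate at 50 μM. Compounds tested at 10 μM.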

The target in test [7] is T4, Lysophosphatidylserine lipase ABHD12 (Homo sapiens) (UniProt Q8N2K0).
T4 sequence (whole entry): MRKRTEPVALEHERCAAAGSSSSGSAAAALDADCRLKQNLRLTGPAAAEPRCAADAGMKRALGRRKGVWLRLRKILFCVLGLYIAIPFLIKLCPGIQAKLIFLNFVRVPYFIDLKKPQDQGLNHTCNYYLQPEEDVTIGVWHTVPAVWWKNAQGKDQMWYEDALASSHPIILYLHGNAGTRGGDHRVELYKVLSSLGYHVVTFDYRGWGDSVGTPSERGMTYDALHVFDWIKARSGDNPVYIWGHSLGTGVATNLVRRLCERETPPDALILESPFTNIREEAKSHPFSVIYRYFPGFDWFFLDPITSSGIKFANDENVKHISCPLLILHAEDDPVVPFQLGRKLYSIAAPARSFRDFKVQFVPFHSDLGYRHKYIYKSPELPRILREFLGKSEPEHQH
The experiment in a line: Inhibition of human ABHD12 expressed in […] cells using 2-AG as substrate assessed as glycerol liberation at 10 uM preincubated for 30 mins followed by 2-AG addition measured for 90 mins by fluorescent glycerol assay relative to control. The class given is cell-based. Set-up: scale not given: the % may be the effect or the level left. The method in brief: (§2)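 Lysates of HEK293 cells transiently overexpressing hABHD6 or hABHD12, 0.3 μg protein/well. Pretreated 30 min with DMSO or compound, then 2-AG added (12.5 μM final). Glycerol release coupled enzymatically to H2O2-dependent resorufin formation; fluorescence (ex 530/em 590 nm) followed kinetically for 90 min.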

Test [8] addresses T4, Lysophosphatidylserine lipase ABHD12 (Homo sapiens). The experiment in a line: Inhibition of human ABHD12 expressed in […] cells using 2-AG as substrate assessed as glycerol liberation at 1 uM preincubated for 30 mins followed by 2-AG addition measured for 90 mins by fluorescent glycerol assay relative to control. Format: cell-based. More on the design: scale not given: the % may be the effect or the level left. The method in brief:
as §2

Test [9] deals with T5, Monoacylglycerol lipase ABHD6 (Homo sapiens) (UniProt Q9BV23).
T5 sequence (whole entry): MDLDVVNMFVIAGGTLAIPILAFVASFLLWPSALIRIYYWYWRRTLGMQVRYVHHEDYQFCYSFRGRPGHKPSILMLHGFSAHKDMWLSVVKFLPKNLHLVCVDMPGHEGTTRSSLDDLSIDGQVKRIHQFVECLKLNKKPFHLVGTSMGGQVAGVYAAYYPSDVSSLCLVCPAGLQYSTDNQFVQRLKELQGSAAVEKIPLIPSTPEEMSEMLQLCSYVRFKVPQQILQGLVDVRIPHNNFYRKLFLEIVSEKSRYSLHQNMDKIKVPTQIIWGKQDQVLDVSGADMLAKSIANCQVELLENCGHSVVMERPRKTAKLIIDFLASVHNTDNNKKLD
The test can be described thus: Inhibition of human ABHD6 expressed in […] cells using 2-AG as substrate assessed as glycerol liberation at 10 uM preincubated for 30 mins followed by 2-AG addition measured for 90 mins by fluorescent glycerol assay relative to control. The class given is cell-based. Set-up: scale not given: the % may be the effect or the level left. An outline of the steps:
as §2

Test [10] deals with T5, Monoacylglycerol lipase ABHD6 (Homo sapiens). The experiment in a line: Inhibition of human ABHD6 expressed in […] cells using 2-AG as substrate assessed as glycerol liberation at 1 uM preincubated for 30 mins followed by 2-AG addition measured for 90 mins by fluorescent glycerol assay relative to control. Format: cell-based. More on the design: scale not given: the % may be the effect or the level left. The method in brief: as §2

In test [11] the target is T1, G-protein coupled receptor 55. The experiment in a line: Agonist activity at human GPR55 expressed in CHOK1 cells at 10 uM by pathHunter beta-arrestin assay relative to control. The class given is cell-based. The note with it: CHO-K1. An outline of the steps:
as §1

Test [12] has as its target Cannabinoid receptor 1 (Homo sapiens) (UniProt P21554). The experiment in a line: Antagonist activity at human CBR1 assessed as [35S]GTPgammaS binding at 10 uM by radiometric assay relative to control. More on the design: scale not given: the % may be the effect or the level left.
Test [13] addresses T1, G-protein coupled receptor 55. The test can be described thus: Agonist activity at human GPR55 expressed in HEK293 cells assessed as calcium signalling by fura 2-based digital epifluorescence microscopy. Format: functional, cell-based. The method in brief: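 HEK293 cells stably expressing GPR55, grown on poly-L-lysine coated glass coverslips and serum-starved overnight. Compounds applied by bath perfusion in HEPES-buffered saline at 30-32 °C. Single-cell fura 2 ratiometric imaging (350/380 nm) every 5 s. Peak responses pooled from 24 cells (12 random cells from each of two experiments) per concentration; EC50 with 95% CI from concentration-response curves. ARA-LPI used as reference agonist.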

Sequence of Cannabinoid receptor 1 (Homo sapiens) (P21554 whole entry, the tested form may be a part): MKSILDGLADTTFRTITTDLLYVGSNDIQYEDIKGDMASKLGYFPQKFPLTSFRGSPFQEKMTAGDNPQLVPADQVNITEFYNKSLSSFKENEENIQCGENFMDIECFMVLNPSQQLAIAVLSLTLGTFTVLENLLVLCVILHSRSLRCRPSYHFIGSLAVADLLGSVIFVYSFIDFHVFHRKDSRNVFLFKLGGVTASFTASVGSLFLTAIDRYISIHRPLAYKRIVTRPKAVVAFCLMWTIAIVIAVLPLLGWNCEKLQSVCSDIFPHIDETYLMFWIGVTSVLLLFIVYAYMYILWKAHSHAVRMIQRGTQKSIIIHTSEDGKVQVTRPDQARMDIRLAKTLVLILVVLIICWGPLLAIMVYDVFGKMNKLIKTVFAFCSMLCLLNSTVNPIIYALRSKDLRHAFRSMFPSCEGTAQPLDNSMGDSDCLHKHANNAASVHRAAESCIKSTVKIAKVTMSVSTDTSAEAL
T1 sequence (Q9Y2T6 whole entry): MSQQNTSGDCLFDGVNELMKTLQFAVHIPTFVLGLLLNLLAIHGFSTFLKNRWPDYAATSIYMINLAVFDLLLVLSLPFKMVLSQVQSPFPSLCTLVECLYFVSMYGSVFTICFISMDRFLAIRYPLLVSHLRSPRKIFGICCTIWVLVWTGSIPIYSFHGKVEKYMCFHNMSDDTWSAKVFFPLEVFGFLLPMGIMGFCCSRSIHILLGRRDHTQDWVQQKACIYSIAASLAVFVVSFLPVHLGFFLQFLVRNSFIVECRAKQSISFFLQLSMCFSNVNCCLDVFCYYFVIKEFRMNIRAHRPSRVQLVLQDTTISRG

For the compound `Cc1ccc(C(=O)NC(=S)Nc2ccc(S(=O)(=O)NC(C)(C)C)cc2)cc1`, the Activity in [1] came to 69%; in test [2], 105%; in [3], 96%; in [4] it was 100%; in [5] it was 103%; in [6], 96%. The Activity was determined as 65% in test [7]; 100% in test [8]; 53% in [9]; 96% in test [10]; 102% in test [11]; 103% in [12].

Consider `O=C(NC(=S)Nc1ccc(S(=O)(=O)NCc2ccco2)cc1)c1ccc(-c2ccccc2)cc1`, for which the Activity was determined as 168% in test [1]; 100% in test [2]; 99% in test [3]; 97% in test [4]; 91% in [5]; 93% in [6]. Moreover, the Activity in test [8] amounted to 101%; in test [10], 91%; in test [11], 246%; in test [12], 91%. In addition, the negative-log EC50 (pEC50) in [13] was 8.70.

Turning to `CN1CCN(S(=O)(=O)c2ccc(NC(=S)NC(=O)c3ccc(-c4ccccc4)cc3)cc2)CC1`, the Activity in test [1] was determined as 148%; in test [2], 101%; in test [3], 95%; in [4], 101%; in test [5], 101%; in [6], 97%. Also, the Activity was 81% in test [7], 76% in test [9], 218% in [11] and 91% in test [12]. For the same compound, the negative-log EC50 (pEC50) in [13] is 6.66.

In the case of `CCCCC/C=C\C/C=C\C/C=C\C/C=C\CCCC(=O)OC[C@@H](O)COP(=O)(O)O[C@@H]1[C@@H](O)[C@H](O)[C@@H](O)[C@H](O)[C@@H]1O`, the pEC50 in test [13] is 7.69.

As to `O=C(NC(=S)Nc1ccc(S(=O)(=O)Nc2ccccc2)cc1)c1ccc(-c2ccccc2)cc1`, the Activity amounted to 178% in test [1]; 100% in [2]; 96% in test [3]; 90% in [4]; 103% in [5]; 104% in [6]. The Activity in test [7] was found to be 78%; in test [9] it was 78%; in [11], 263%; in [12], 95%. Besides, the pEC50 in test [13] was 8.21.

As to `CN(C)S(=O)(=O)c1ccc(NC(=S)NC(=O)c2ccc(-c3ccccc3)cc2)cc1`, the Activity in test [1] is 101%; in test [2], 105%; in test [3], 96%; in test [4] it was 90%; in test [5] it was 54%; in [6], 93%. Further, the Activity worked out at 74% in [7], 79% in [9], 148% in test [11] and 96% in test [12]. The negative-log EC50 (pEC50) in test [13] was 7.25.

As to `CC(C)NS(=O)(=O)c1ccc(NC(=S)NC(=O)c2ccc(-c3ccccc3)cc2)cc1`, the Activity amounted to 110% in test [2]; 86% in test [3]; 96% in [4]; 87% in [5]; 98% in test [6]; 65% in [7]. Besides, the Activity worked out at 107% in test [8]; 34% in [9]; 95% in test [10]; 185% in [11]; 92% in [12].

`C=CCN(CC=C)S(=O)(=O)c1ccc(NC(=S)NC(=O)c2ccc([N+](=O)[O-])cc2)cc1`: the Activity worked out at 93% in test [1]; 99% in [2]; 105% in test [3]; 107% in test [4]; 97% in test [5]; 104% in test [6]. The Activity was 62% in [7]; 102% in [8]; 53% in test [9]; 102% in test [10]; 138% in test [11]; 91% in test [12].

Consider `CCCNS(=O)(=O)c1ccc(NC(=S)NC(=O)c2ccc(-c3ccccc3)cc2)cc1`, for which the Activity in test [1] turned out to be 172%; in test [2], 128%; in test [3], 85%; in test [4], 85%; in test [5], 96%; in test [6], 103%. Also, the Activity in [7] came to 77%; in test [9] it was 67%; in test [10], 103%; in test [11] it was 252%; in test [12], 91%. In addition, in test [13], the pEC50 is 6.76.

In the case of `O=C(NC(=S)Nc1ccc(S(=O)(=O)NCc2ccccc2)cc1)c1ccc(-c2ccccc2)cc1`, the Activity was found to be 197% in test [1]; 97% in test [2]; 83% in test [3]; 93% in [4]; 106% in test [5]; 97% in test [6]. Also, the Activity in test [7] was 86%; in test [9], 86%; in [11] it was 291%; in [12], 94%. In test [13], the pEC50 was 8.25.
